The text below walks through data of ChEMBL document CHEMBL1134348, “Novel glucocorticoid antedrugs possessing a 17beta-(gamma-lactone) ring” (J Med Chem, 2001).

Series [1] deals with Rattus norvegicus. Nature of the series: Inhibition of rat ear edema as percentage change in mean weight (47.21+/-1.49 mg) from control group of 72.25+/-2.24 mg at 0.25 ug dose. The class given is functional.
The test system of series [2] is Rattus norvegicus. The series is described as follows: Inhibition of rat ear edema as percentage change in mean weight (44.39+/-2.26 mg) from control group of 72.25+/-2.24 mg at 4.00 ug dose. The class given is functional.
In series [3] the test system is Rattus norvegicus. Nature of the series: Inhibition of rat ear edema as percentage change in mean weight (40.57+/-1.10 mg) from control group of 55.67+/-1.22 mg at 4.00 ug dose. The class given is functional.
Series [4] relates to Rattus norvegicus. Nature of the series: Inhibition of rat ear edema as percentage change in mean weight (39.79+/-0.99 mg) from control group of 55.67+/-1.22 mg at 1.00 ug dose. The series is classed as functional.
For series [5], the system named is Rattus norvegicus. The series is described as follows: Inhibition of rat ear edema as percentage change in mean weight (64.86+/-2.70 mg) from control group of 72.25+/-2.24 mg at 0.06 microg dose. The class given is functional.
Series [6] deals with Rattus norvegicus. Nature of the series: Inhibition of rat ear edema as percentage change in mean weight (44.71+/-1.53 mg) from control group of 72.25+/-2.24 mg at 1.00 ug dose. The class given is functional.
Series [7] concerns Rattus norvegicus. Nature of the series: Inhibition of rat ear edema as percentage change in mean weight (45.29+/-1.16 mg) from control group of 55.67+/-1.22 mg at 0.25 ug dose. The class given is functional.
Series [8] relates to Rattus norvegicus. The series is described as follows: Inhibition of rat ear edema as percentage change in mean weight (50.65 +/- 1.18 mg) from control group of 55.67+/-1.22 mg at 25 ug dose. The class given is functional.
The nature of series [9]: % stability in krebs buffer after 60 minutes. The series is classed as physicochemical. Particulars: Krebs buffer; read-out: Stability. Put shortly:
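Test compound, at a final concentration of 30 ug/mL, was spiked into Krebs buffer at 37 °C for 60 min, then quenched with 2 M citric acid. Supernatant was analysed by reversed-phase HPLC with UV detection at 240 nm and an internal standard, in duplicate. The read-out was % compound remaining.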

Series [10] in a line: % stability in human plasma after 60 minutes. The series is classed as ADME, organism-based. Particulars: plasma, read-out: Stability. The method, boiled down: (§1)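 Pooled heparinized plasma from 4 volunteers was incubated at 37 °C with test compound at a final concentration of 30 ug/mL, with DMSO-only controls. The reaction was stopped with 2 M citric acid at 10 and 60 min, with a zero-time sample. Supernatants were analysed by reversed-phase HPLC at 240 nm against an internal standard, in duplicate, and reported as % compound remaining.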

The nature of series [11]: half life in human plasma. The class given is ADME, organism-based. Put shortly: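 Pooled heparinised plasma from 4 volunteers, stored at −20 °C; compound spiked to final 30 ug/mL at 37 °C. Half-life taken from additional time points in this incubation; reaction stopped with 2 M citric acid, samples frozen overnight and centrifuged. Supernatant analysed by reverse-phase HPLC with UV at 240 nm, internal standard dexamethasone or hydrocortisone; duplicates.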

Series [12] has as its system Rattus norvegicus. Nature of the series: Inhibition of rat ear edema as percentage change in mean weight (44.05+/-1.18 mg) from control group of 55.67+/-1.22 mg at 100 ug dose. The series is classed as functional.
Series [13] concerns Rattus norvegicus. Nature of the series: Inhibition of rat ear edema as percentage change in mean weight (54.86 +/- 1.35 mg) from control group of 55.67+/-1.22 mg at 6.25 ug dose. The class given is functional.
Series [14] deals with Rattus norvegicus. The series is described as follows: Inhibition of rat ear edema as percentage change in mean weight (56.03 +/- 1.41 mg) from control group of 55.67+/-1.22 mg at 1.56 ug dose. The series is classed as functional.
A short description of series [15]: % stability in human plasma after 10 minutes. The series is classed as ADME, organism-based. As to conditions: plasma, read-out: Stability. The method, boiled down:
as §1

`CCC(=O)O[C@]1(C(=O)SCF)[C@H](C)C[C@H]2[C@@H]3C[C@H](F)C4=CC(=O)C=C[C@]4(C)[C@@]3(F)[C@@H](O)C[C@@]21C` [FLUTICASONE PROPIONATE]: the Decrease was found to be 34.7% in series [1]; 38.6% in series [2]; 27.1% in series [3]; 28.5% in series [4]; 10.23% in [5]; 38.1% in series [6]. This compound also gave a Decrease in [7] of 18.6%.
In general, half-life refers to how long it takes for the measured level to halve. Low values mean fast loss, high ones slow loss. As for `CC1(C)O[C@@H]2CC3C4C[C@H](F)C5=CC(=O)C=C[C@]5(C)[C@@]4(F)[C@@H](O)C[C@]3(C)[C@]2(SC2CCOC2=O)O1` (stereo not given in full), the Decrease in series [8] stood at 9.01%; in [12] it was 20.9%; in series [13] it was 1.46%; in [14], 0%. The remaining at 1 h in series [9] amounted to 74%; in series [10], 0%. Also, in series [11], the half-life came to 4 min. In addition, in series [15], the remaining at 10 min was determined as 24%.
